The subject of one assay is BL21-DE3. As to the kind of experiment: Displacement of [24-3H]OA from Halichondria okadai recombinant OABP 2.1 expressed in Escherichia coli BL21 (DE3) cells.
For assay [1], the target named is T1, Okadaic acid binding protein 2.3 (Halichondria okadai) (UniProt B0M1D1).
T1 sequence (whole entry): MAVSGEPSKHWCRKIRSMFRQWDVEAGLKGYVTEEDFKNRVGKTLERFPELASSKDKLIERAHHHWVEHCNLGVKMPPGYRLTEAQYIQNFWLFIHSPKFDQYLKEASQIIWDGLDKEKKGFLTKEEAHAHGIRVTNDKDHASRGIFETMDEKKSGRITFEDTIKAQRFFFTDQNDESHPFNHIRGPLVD
As to the kind of experiment: Displacement of [24-3H]OA from Halichondria okadai recombinant OABP 2.3 expressed in Escherichia coli BL21 (DE3) cells.

Assay [2] concerns P388. As to the kind of experiment: Blockade of mitomycin-induced cytotoxicity in mouse P388 cells after 2 days by WST-8 assay in presence of Halichondria okadai recombinant OABP 2.1. It is filed as functional, cell-based.
The subject of assay [3] is P388. As to the kind of experiment: Blockade of okadaic acid-induced cytotoxicity in mouse P388 cells after 2 days by WST-8 assay in presence of Halichondria okadai recombinant OABP 2.1. It is filed as functional, cell-based. Conditions: P388, 48 h. The method, boiled down:
(§1)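 P388 cells kept in RPMI 1640 with FBS, penicillin and streptomycin. Cells exposed to 100 nM okadaic acid together with graded concentrations of recombinant OABP for 2 days. WST-8 then added for 4 h; relative viability read as absorbance at 450 nm; EC50 from dose-response.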
In general terms: Tetrazolium assays rely on reduction of a dye to a coloured formazan, in cell work by metabolically active cells.

In assay [4] the test system is P388. As to the kind of experiment: Blockade of okadaic acid-induced cytotoxicity in mouse P388 cells after 2 days by WST-8 assay in presence of Halichondria okadai recombinant OABP 2.3. The following applies: P388, 48 h. It is filed as functional, cell-based. The method, boiled down: as §1

The source made the active and inactive calls. The rule behind the calls is not given here.

Take `C=C1[C@@H](O)[C@@H]2O[C@]3(CC[C@H](/C=C/[C@@H](C)[C@@H]4CC(C)=C[C@@]5(O[C@H](C[C@@](C)(O)C(=O)O)CC[C@H]5O)O4)O3)CC[C@H]2O[C@@H]1[C@@H](O)C[C@H](C)[C@H]1O[C@@]2(CC[C@H]1C)OCCC[C@H]2C`: the Activity entry (with BL21-DE3; in assay [1]) was “Dose-dependent effect” in each case.
For orientation: EC50 means the concentration giving half of the maximal effect. As to `C=C1[C@@H](O)[C@@H]2O[C@]3(CC[C@H](/C=C/[C@@H](C)[C@@H]4CC(C)=C[C@@]5(O[C@H](C[C@@](C)(O)C(=O)O)CC[C@H]5O)O4)O3)CC[C@H]2O[C@@H]1[C@@H](O)C[C@H](C)[C@H]1O[C@@]2(CCCCO2)CC[C@H]1C` [OKADAIC ACID], the Activity entry (with BL21-DE3; in assay [1]) was “Dose-dependent effect” in each case. Also, the outcome in the assay on P388 [2] was inactive. Also, the EC50 in the assay on P388 [3] is 92 nM; in the assay on P388 [4], 87 nM.

The values above are taken from ChEMBL document CHEMBL1268890, “Binding of diarrheic shellfish poisoning toxins to okadaic acid binding proteins purified from the sponge Halichondria okadai” (Bioorg Med Chem, 2010).
